This is an account of results in the RNAGym collection of RNA variant scans (doi:10.1126/science.aae0568).

Fewer inactive variants are shown than the library holds.

B1: tRNA (parent)
chain: GUUCCGUUGGCGUAAUGGUAACGCGUCUCCCUCCUAAGGAGAAGACUGCGGGUUCGAGUCCCGUACGGAACG

This data set covers variants of B1. The data set can be described thus: yeast fitness relative to wild type (ratio to wild type); higher = fitter; tRNA-Arg(CCU), competitive growth, 37 C, YPD. In a few lines:
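Start and end populations of a pooled competition were compared by 100-nucleotide paired-end sequencing of gene amplicons. The Saccharomyces cerevisiae strains carried tRNA-Arg(CCU) gene variants at the native genomic locus, synthesised with a 3% per-site mutation rate at 69 sites, and competed in YPD at 37°C for 24 hours in six parallel replicates. Darwinian fitness relative to wild type was based on the change in genotype frequencies. Genotypes required ≥ 100 starting reads, and estimates < 0.5 were set to 0.5.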
For C11G C24U C49U, the yeast fitness was not above 0.5.
The figure for G23C A37G A69C is 0.548; for U2G C33U C34G U59A it is not above 0.5.
For the variant U13A G25C A45G, the yeast fitness was found to be 0.535.
The figure for U26A G48A C49G A70U is not above 0.5; for A36G A42C U47C it is 0.687.
Turning to C5G A20C A42U G44A C61G, the yeast fitness was not above 0.5.
As for U8C G12A A65G, the yeast fitness stood at 0.615.
The figure for G9C A21G C34G is not above 0.5.
The figure for U13C C33U A45G G50A C66A A70U is not above 0.5.
The figure for C11A A37C C49G C55G is not above 0.5.
Take U13G A21U C22G U35A A65G A70C: the yeast fitness was not above 0.5.
On to C4U A20U A40U G52A A69U, for which the yeast fitness was not above 0.5.
The figure for G12A G39C U47A is not above 0.5.
G10C C24U C34U A36U C46A: the yeast fitness was 0.505.
As to C11G A21G A57G, the yeast fitness is not above 0.5.
The figure for C4G U13A is 0.874.
For A57C G67C, the yeast fitness worked out at 0.707.
The figure for U3A U47G G67A A69U is not above 0.5.
The figure for G52C G56A is 0.689; for C31A C49A C60U it is not above 0.5.
Regarding A20G C24A A70U, the yeast fitness turned out to be 0.546.
The figure for G18A C30U A40G G68C is not above 0.5; for G12A A15G A69C it is 0.707; for A15U C27U U28G C33U it is not above 0.5.
On to C5U U7G G9A C31G A36G, for which the yeast fitness is not above 0.5.
For C22U G63A, the yeast fitness was found to be 0.81.
Regarding C22U A42G C55G A70U, the yeast fitness stood at 0.556.
The figure for U7G C24U C33U is 0.568; for C27U A40G G44A C62U it is not above 0.5.
The figure for U19A C30U G38C is 0.694; for U32A G68C it is 0.721.
The figure for U32C A42C C46U is 0.63.
Turning to C4U C5G A40G G51C U59A C61A A69U, the yeast fitness was not above 0.5.
The figure for C24U G56A C60A is 0.594; for U13G G18C C30U C33G A65C A70G it is not above 0.5; for C11G A15U U16C C24G A40G C62U A70C it is not above 0.5.
The figure for G18A U54C is 0.646; for G9A C11A A14C U16A C31A C62U it is not above 0.5; for U28A U35A it is 0.584.
The figure for U28C G41C C49A is not above 0.5; for A21G C46A it is 1.01.
Regarding A37G A70C, the yeast fitness amounted to 0.76.
The figure for U19C C24U C27G G38C A57U C60A C62G is not above 0.5; for U32C A42U G48C it is 0.567; for U28A U53A it is 0.6.
The figure for G12A U19C A21C is 0.685.
The figure for A20U U59A is 0.847.
G12A C27U C49U: the yeast fitness worked out at 0.611.
Consider G9C C11A U47G A69C, for which the yeast fitness was found to be 0.601.
The figure for U2A A43C is 0.893.
The figure for U2A U59A is 0.917.
Regarding A36C A65G, the yeast fitness was found to be 0.598.
For the variant U16A C24A C30G C34U G56C, the yeast fitness amounted to 0.634.
The figure for A40U C49G G56C is not above 0.5.
As for C11U A21C A42G, the yeast fitness worked out at 0.523.
Turning to U7A C34G C66U, the yeast fitness is not above 0.5.
The figure for C5U C11A C24A U28G is 0.63; for C24U G41C it is 0.847; for G39U A43G it is 0.811.
Regarding G9C A21G A57C, the yeast fitness was not above 0.5.
The figure for C4U A42G G58A is 0.717.
The figure for A15C U47A is 1.09; for U2G C4U G52C it is 0.516.
The figure for A21C A40U C55G C66G is not above 0.5; for U2A C5A A40U it is 0.647; for C31G A45G it is 0.809.
On to U13A A15G U16G A57G C61A, for which the yeast fitness was not above 0.5.
The figure for U13G U32A C33A is not above 0.5; for U26A C27A U54C it is not above 0.5.
The figure for C24A C27U A40U A57C is 0.512; for A15C G39A A57G C66U it is not above 0.5; for G10C U26A C27U A42G A70G it is not above 0.5.
The figure for G10A C22A C46A is not above 0.5.
For the variant C5G G25C C62U, the yeast fitness was determined as 0.721.
The figure for U3C A37U G51A C62U is not above 0.5; for A14C U28C A40G C55A A57C C62U it is not above 0.5; for C4U U28A A57C C61A it is not above 0.5.
Consider C4G C30G G50U, for which the yeast fitness was not above 0.5.
In the case of U16A G52A A57C, the yeast fitness turned out to be 0.571.
The figure for C22G G25C U26C C27G A40G is not above 0.5; for A15C G39A A65G it is 0.517.
The figure for A36C A70U is 0.703; for A21U G67U it is 0.742; for A14C C31U A69U it is not above 0.5.
The figure for C27U G51C U59C is not above 0.5; for C5G G44C C49G it is 0.521.
As for U2C A14G A36C U47A C61A, the yeast fitness is not above 0.5.
The figure for C31G C46G G58C is 0.928.
The figure for A14C U32G G58A A65C is 0.645.
Turning to U19C C24G A37U U54G U64A, the yeast fitness was not above 0.5.
The figure for C5G U7A C11U A36C G38A G44C is 0.589.
The figure for U19C G58C C61U C66U is 0.529; for A40C G58A it is 0.962.
The figure for G17C U35G is 0.554; for G25A C30G C34A C49G it is not above 0.5.
For C4G C5U C30U G39A, the yeast fitness was not above 0.5.
The figure for C29U C30U U59A G63C is not above 0.5; for A21G C24G A37U C66U it is not above 0.5.
The figure for C4G G17A C22A G38A C49U U53C is not above 0.5; for U2C C61U it is 0.931.
Take G6A C24G C31G C34U: the yeast fitness was not above 0.5.
The figure for C24G C60U G63A is not above 0.5.
The figure for U7A A20C G25A G68C is not above 0.5; for G9C G10A G12C G25C G52C it is not above 0.5; for G6A C30G G67C A69G it is not above 0.5.
The figure for C24U A37G A45U C55U is 0.708; for U13C G68C it is 0.877.
In the case of U54C G68A, the yeast fitness was found to be 0.937.
The figure for C24U A37U is 0.652.
The figure for G41C A43C is 0.731; for C4U C5U C31G A45G it is not above 0.5.
The figure for U16A A45C is 0.994.
For the variant C24A A42C U47A G63C A69C, the yeast fitness is not above 0.5.
The figure for A15G C49G C55G is 0.577; for G6A U19A U53A C60A A69U it is not above 0.5; for C4U G9A it is 0.927.
The figure for C4G A15G U26G is not above 0.5; for U7G A21C U59A it is not above 0.5; for G12A U59A it is 0.8.
The figure for A20U A21G C61U is not above 0.5; for C4G U16C A36U it is not above 0.5.
On to C11U C55U, for which the yeast fitness came out at 0.8.
Regarding C22U A45G, the yeast fitness is 0.747.
On to C4A A20G G58A A70C, for which the yeast fitness was determined as 1.02.
With C4U G12A G67A, the yeast fitness is 0.674.
The figure for A21C C61U A70U is 0.623; for C33A G39C G41C G44C it is 0.549; for U2A U3A U16C C24U C62U it is 0.629.
The figure for U7A A21C U32C G48C C60A is not above 0.5.
For U8C G12C C55U A70C, the yeast fitness turned out to be 0.542.
The figure for G10A C33U is 0.592; for C5A U16C A45G G50A it is not above 0.5.
The figure for U7A G41C U54A is 0.588.
The figure for C11A C22G C29G C62U is 0.57; for A15U A36C A40U G58C G67C it is not above 0.5; for C24U A43C it is 0.786.
Turning to U35C G48C, the yeast fitness was found to be 0.973.
C5U G10C C30G C34U A42C: the yeast fitness was not above 0.5.
The figure for G17C A42C C66U is not above 0.5; for C4U G17C C49A it is 0.55; for C5U A14C C34G A37U A40U C66U it is not above 0.5.
The figure for C11U C29G is 0.687; for A20C A45C it is 0.843; for A20G G25A C34A A36G G50C it is not above 0.5.
The figure for U2C G12A A15G C29G C33G G41C C66U is not above 0.5; for A57U G68C it is 0.652; for G18A A40G A70C it is not above 0.5.
For the variant U8C U47A, the yeast fitness was found to be 0.937.
The figure for C11U U19G is 0.962; for C49U C55G it is 0.885; for C11A A21C C31A C55U G68C it is not above 0.5.
The figure for C4U G6A C34U is not above 0.5; for C29U C55G A65U it is not above 0.5; for C27A A36C A42U it is not above 0.5.
The figure for C5A A14U U53A is not above 0.5.
On to U13A A20C A70C, for which the yeast fitness was not above 0.5.
Take U16G G38C: the yeast fitness turned out to be 0.653.
As to C5G A20C C29G G38C, the yeast fitness was determined as 0.529.
Take C34A U54A: the yeast fitness is not above 0.5.
The figure for G17A C24G C33U A37U is not above 0.5; for U7C G18A G41A A42C G50C A70G it is not above 0.5; for A57G C66U it is 0.816.
Take C4G A14G C27U A42U: the yeast fitness is not above 0.5.
The figure for A37G G44C A57U G68C is 0.512.
The figure for C4U A37U A43U is not above 0.5.
The figure for U2G C29U is 0.851.
